This passage reports inhibition results from ChEMBL document CHEMBL1153722, “Design, synthesis, and characterization of peptide-based rab geranylgeranyl transferase inhibitors” (J Med Chem, 2009).

Square brackets hold non-standard residues; d marks the D form. Peptide text beside a SMILES is read from it. * marks the point of attachment. Hydrocinnamoyl = O=C(CCc1ccccc1)*; Undecanoyl = CCCCCCCCCCC(=O)*; pGlu = O=C1CC[C@@H](C(=O)O)N1; Nicotinoyl = O=C(c1cccnc1)*; Ac6c = NC1(C(=O)O)CCCCC1; Morpholide = C1CN(*)CCO1; NHNH2 = NN*; NHOH = ON*

The species named for the experiment is Rattus norvegicus. The experiment is described as follows: Inhibition of rat recombinant Rab geranylgeranyltransferase at 100 uM in presence of canine Rab7 and rat REP1 NBD-FPP based continuous fluorimetric assay. An outline of the steps:
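Continuous fluorometric assay in 96/384-well format: 3 μM Rab7, 3 μM REP1, 9 μM NBD-FPP and 400 nM RabGGTase, with or without inhibitor. […] IC50 was calculated from three independent measurements.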
As for `CCCCCCCCCCC(=O)N[C@@H](Cc1c[nH]cn1)C(=O)N[C@@H](Cc1ccccc1)C(=O)N[C@@H](Cc1ccc(O)cc1)C(=O)NO` (Undecanoyl-His-Phe-Tyr-{NHOH}), the inhibition was 89%.
The value for `CCCCOC(=O)[C@H](Cc1ccc(O)cc1)NC(=O)CNC(=O)[C@H](Cc1ccc(O)cc1)NC(=O)c1ccc(F)cc1` was 76%.
With `CC(C)C[C@H](NC(=O)[C@H](CO)NC(=O)[C@H](Cc1ccccc1)NC(=O)c1ccc(-c2ccccc2)cc1)C(N)=O`, the inhibition stood at 110%.
For `CCCCCCCCCCCCCCCC(=O)N[C@@H](Cc1ccc(O)cc1)C(=O)N[C@@H](Cc1ccc(O)cc1)C(=O)N[C@@H](Cc1ccc(O)cc1)C(=O)OCCCl`, the inhibition came out at 114%.
The value for `CCCCCCCCCCC(=O)N[C@@H](Cc1c[nH]cn1)C(=O)N[C@@H](Cc1ccccc1)C(=O)N[C@@H](Cc1ccc(O)cc1)C(=O)NCCCn1ccnc1` was 101%; that for `CC(C)C[C@H](NC(=O)[C@H](CO)NC(=O)[C@H](Cc1ccccc1)NC(=O)CCc1ccccc1)C(=O)O` was 80%; that for `C[C@@H](O)[C@H](NC(=O)C(Br)C(Br)c1ccccc1)C(=O)N[C@@H](Cc1ccccc1)C(=O)N[C@@H](CCC(N)=O)C(=O)Nc1cccc(Br)n1` (stereo partly specified) was 113%.
Take `O=C(CNC(=O)[C@H](Cc1ccc(O)cc1)NC(=O)c1ccc(F)cc1)N[C@@H](Cc1ccc(O)cc1)C(=O)N1CCOCC1`: the inhibition came out at 108%.
The value for `C[C@@H](O)[C@H](NC(=O)/C=C/c1ccccc1)C(=O)N[C@@H](Cc1ccccc1)C(=O)N[C@@H](CCC(N)=O)C(=O)OCCCl` was 81%; that for `CC[C@H](C)[C@H](NC(=O)[C@H](Cc1ccccc1)NC(=O)c1cccnc1)C(=O)N[C@@H](CCCNC(=N)N)C(N)=O` (Nicotinoyl-Phe-Ile-Arg-NH2) was 79%; that for `CCCCCCCCCCC(=O)N[C@@H](Cc1ccc(O)cc1)C(=O)N[C@@H](Cc1c[nH]cn1)C(=O)N[C@@H](Cc1ccc(O)cc1)C(N)=O` (Undecanoyl-Tyr-His-Tyr-NH2) was 83%.
Regarding `NNC(=O)[C@H](CCC(N)=O)NC(=O)[C@H](Cc1ccccc1)NC(=O)[C@H](CO)NC(=O)CCc1ccccc1` (Hydrocinnamoyl-Ser-Phe-Gln-NHNH2), the inhibition amounted to 104%.
Consider `COC(=O)[C@H](CCC(N)=O)NC(=O)[C@H](NC(=O)[C@H]1CCCN1C(=O)c1ccc([N+](=O)[O-])c(NC(C)=O)c1)C(C)C`, for which the inhibition was 98%.
`NC(=O)CC[C@H](NC(=O)[C@H](Cc1ccccc1)NC(=O)CNC(=O)CCc1ccccc1)C(=O)N1CCOCC1` (Hydrocinnamoyl-Gly-Phe-Gln-Morpholide): the inhibition was determined as 89%.
Turning to `CCCCCCCCCCC(=O)N[C@@H](Cc1c[nH]cn1)C(=O)N[C@@H](Cc1c[nH]cn1)C(=O)N[C@@H](CO)C(=O)NCCCCN`, the inhibition is 75%.
Take `O=C(N[C@@H](Cc1ccc(O)cc1)C(=O)N[C@@H](Cc1ccc(O)cc1)C(=O)N[C@@H](Cc1ccc(O)cc1)C(=O)Nc1ccc(F)cc1F)c1ccc(F)cc1F`: the inhibition stood at 97%.
As to `COC(=O)CNC(=O)[C@H](CO)NC(=O)[C@H](Cc1ccccc1)NC(=O)C1COC(c2ccccc2)=N1` (stereo partly specified), the inhibition is 114%.
On to `CC[C@H](C)[C@H](NC(=O)c1ccc(-c2ccccc2)cc1)C(=O)N[C@@H](C(=O)N[C@@H](CCC(N)=O)C(=O)N(C)OC)C(C)C`, for which the inhibition was 109%.
As for `CC[C@H](C)[C@H](NC(=O)c1ccc(-c2ccccc2)cc1)C(=O)N[C@@H](C(=O)N[C@@H](CCC(N)=O)C(=O)NN)C(C)C`, the inhibition came to 84%.
Regarding `C[C@H](NC(=O)[C@@H](NC(=O)c1ccc(-c2ccccc2)cc1)[C@@H](C)O)C(=O)N[C@@H](CCC(=O)O)C(=O)NN`, the inhibition is 89%.
As to `CN(CCc1ccccn1)C(=O)[C@H](Cc1ccc(O)cc1)NC(=O)CCNC(=O)[C@H](Cc1c[nH]cn1)NC(=O)OCc1ccccc1`, the inhibition turned out to be 78%.
Consider `CC[C@H](C)[C@H](NC(=O)c1ccc(-c2ccccc2)cc1)C(=O)N[C@@H](C(=O)N[C@@H](CCC(N)=O)C(=O)OC)C(C)C`, for which the inhibition turned out to be 94%.
In the case of `CCCCCCCCCCC(=O)N[C@@H](Cc1c[nH]cn1)C(=O)N[C@@H](Cc1c[nH]cn1)C(=O)N[C@@H](CO)C(N)=O` (Undecanoyl-His-His-Ser-NH2), the inhibition came out at 81%.
For the molecule `COC(=O)[C@H](CC(C)C)NC(=O)[C@H](COC(C)(C)C)NC(=O)[C@H](Cc1ccccc1)NC(=O)CCc1ccccc1`, the inhibition stood at 81%.
For `CCCCCCCCCCCC(=O)N[C@@H](Cc1c[nH]cn1)C(=O)N[C@@H](Cc1c[nH]cn1)C(=O)N[C@@H](Cc1ccc(O)cc1)C(=O)NCCCn1ccnc1`, the inhibition stood at 124%.
As for `C=CCCCOC(=O)[C@H](CCC(N)=O)NC(=O)[C@H](Cc1ccccc1)NC(=O)[C@H](C)NC(=O)CCc1ccccc1`, the inhibition was 75%.
In the case of `O=C(N[C@@H](Cc1c[nH]cn1)C(=O)N[C@@H](Cc1ccc(O)cc1)C(=O)N[C@@H](Cc1ccccc1)C(=O)O)OCc1ccc(OCc2ccccc2)cc1`, the inhibition was found to be 53%.
`C=CCCCCCCCCCOC(=O)[C@H](CO)NC(=O)CNC(=O)[C@H](CO)NC(=O)/C=C/c1ccc(F)cc1`: the inhibition was found to be 57%.
The same measure for `O=C(CNC(=O)[C@@H]1CCCN1C(=O)/C=C/c1ccccc1)N[C@@H](Cc1ccccc1)C(=O)O`: 71%; for `CC[C@H](C)[C@H](NC(=O)/C=C/c1ccc(F)cc1)C(=O)N[C@@H](C)C(=O)N[C@@H](CCC(N)=O)C(=O)O`: 83%.
For the molecule `CCCCCCCCCCCNC(=O)[C@H](Cc1ccc(O)cc1)NC(=O)CNC(=O)[C@H](Cc1ccc(O)cc1)NC(=O)CCc1ccc(F)cc1`, the inhibition was 88%.
The same measure for `CC(C)[C@H](NC(=O)[C@@H](Cc1ccccc1)NC(=O)c1ccc(-c2ccccc2)cc1)C(=O)N[C@H](C)C(=O)N1CCC[C@H]1C(N)=O`: 71%; for `CCCCCCCCCCC(=O)N[C@@H](Cc1c[nH]cn1)C(=O)N[C@@H](Cc1ccccc1)C(=O)N[C@@H](Cc1ccc(O)cc1)C(=O)Nc1ccccc1N`: 34%; for `Cc1ccc(C(=O)OC[C@H](NC(=O)CNC(=O)[C@H](COC(=O)c2ccc(C)nc2)NC(=O)c2coc(-c3ccccc3)n2)C(=O)O)cn1`: 100%.
With `O=C(CCc1ccc(-c2ccccc2)cc1)N[C@H](Cc1cnc[nH]1)C(=O)N[C@@H](Cc1ccc(O)cc1)C(=O)N[C@@H](Cc1ccccc1)C(=O)O`, the inhibition was 48%.
As for `O=C(CCc1ccccc1)N[C@@H](CO)C(=O)NCC(=O)N[C@@H](CO)C(=O)N1CCOCC1` (Hydrocinnamoyl-Ser-Gly-Ser-Morpholide), the inhibition amounted to 83%.
Turning to `CCCCCCCCCCCCCCCCNC(=O)[C@H](CC1CCCC1)NC(=O)[C@H](CCC(N)=O)NC(=O)[C@@H](NC(=O)CCC(O)CBr)[C@@H](C)O` (stereo partly specified), the inhibition is 75%.
In the case of `O=C(CCNC(=O)[C@H](Cc1c[nH]cn1)NC(=O)OCc1ccccc1)N[C@@H](Cc1ccc(O)cc1)C(=O)NCCCn1ccnc1`, the inhibition was determined as 88%.
With `COC(=O)[C@H](CO)NC(=O)[C@H](Cc1ccccc1)NC(=O)[C@H](CO)NC(=O)CCc1ccccc1` (Hydrocinnamoyl-Ser-Phe-Ser-OMe), the inhibition came out at 90%.
`C[C@@H](O)[C@H](NC(=O)/C=C/c1ccccc1)C(=O)N[C@@H](Cc1ccccc1)C(=O)N[C@@H](CCC(N)=O)C(=O)Nc1nccs1`: the inhibition stood at 86%.
In the case of `O=C(CCc1ccc(F)cc1)N[C@@H](Cc1ccc(O)cc1)C(=O)NCC(=O)N[C@@H](Cc1ccc(O)cc1)C(=O)Nc1ccc(F)cc1`, the inhibition was 80%.
As to `CC(C)C[C@H](NC(=O)[C@@H]1CCC(=O)N1)C(=O)N[C@@H](CCCCN)C(=O)NC1(C(N)=O)CCCCC1` ([pGlu]LK[Ac6c]-NH2), the inhibition worked out at 95%.
The value for `CCCCCCCCCCC(=O)N[C@@H](Cc1ccc(O)cc1)C(=O)N[C@@H](Cc1c[nH]cn1)C(=O)N[C@@H](Cc1ccc(O)cc1)C(=O)OCCN` was 61%.
The same measure for `O=C(/C=C/c1ccccc1)N[C@@H](Cc1ccccc1)C(=O)N[C@@H](Cc1ccccc1)C(=O)N[C@@H](Cc1ccc(O)cc1)C(=O)O`: 50%; for `O=C(CNC(=O)[C@H](Cc1ccc(O)cc1)NC(=O)CCc1ccc(F)cc1)N[C@@H](Cc1ccc(O)cc1)C(=O)O`: 86%.
In the case of `CC(C)C[C@H](NC(=O)[C@H](COC(C)(C)C)NC(=O)[C@H](Cc1ccccc1)NC(=O)/C=C/c1ccc(F)cc1)C(N)=O`, the inhibition worked out at 83%.
In the case of `COC(=O)[C@H](Cc1ccc(O)cc1)NC(=O)CNC(=O)[C@H](C)NC(=O)/C=C/c1ccc(F)cc1`, the inhibition came to 79%.
Regarding `CCCCCCCCCCCOc1ccc(C(=O)N[C@@H](Cc2ccc(O)cc2)C(=O)N[C@@H](Cc2ccc(O)cc2)C(=O)N[C@@H](Cc2ccc(O)cc2)C(=O)NCc2ccc(F)cc2F)cc1`, the inhibition worked out at 99%.
The same measure for `CCCCCCCCCCC(=O)N[C@@H](Cc1c[nH]cn1)C(=O)N[C@@H](Cc1c[nH]cn1)C(=O)N[C@@H](CO)C(=O)NOC(C)(C)C`: 52%; for `NCCCC[C@H](NC(=O)CCc1ccccc1)C(=O)N[C@@H](Cc1c[nH]cn1)C(=O)N[C@@H](CO)C(=O)NC1CCCCC1`: 98%; for `CC#CCOC(=O)[C@H](Cc1ccccc1)NC(=O)[C@H](CC(C)C)NC(=O)[C@@H]1CCCN1C(=O)/C=C/c1ccccc1`: 107%.
`COC(=O)[C@H](CC(C)C)NC(=O)[C@H](COC(C)(C)C)NC(=O)[C@H](Cc1ccccc1)NC(=O)c1ccc(-c2ccccc2)cc1`: the inhibition was found to be 84%.
Turning to `COC(=O)[C@H](CO)NC(=O)[C@H](Cc1ccccc1)NC(=O)[C@H](CO)NC(=O)/C=C/c1ccc(F)cc1`, the inhibition amounted to 98%.
The same measure for `NC(=O)CC[C@H](NC(=O)[C@H](Cc1ccccc1)NC(=O)[C@H](CO)NC(=O)CCc1ccccc1)C(=O)Nc1ccc(F)cc1F`: 104%; for `CCCCCCCCCCCCCCCC(=O)N[C@@H](Cc1ccc(O)cc1)C(=O)N[C@@H](Cc1ccc(O)cc1)C(=O)N[C@@H](Cc1ccc(O)cc1)C(=O)Nc1nccs1`: 83%; for `O=C(N[C@@H](Cc1ccc(O)cc1)C(=O)N[C@@H](Cc1ccc(O)cc1)C(=O)N[C@@H](Cc1ccc(O)cc1)C(=O)NCc1ccccc1)c1ccc(F)cc1F`: 70%.

In general, inhibition refers to the relative decrease from the control value, in per cent.
